Measured values reported in article PMC3932990 (Journal of medicinal chemistry, 2013).

Tests used:
RPA70N [1] = target: T1, RPA70N (Homo sapiens, UniProt P27694); test: NMR-based titration, binding to RPA70N; details: linked compound vs fragments
RPA70N [2] = target: T1, RPA70N; test: ATRIP-based FPA competition assay; type: binding; details: from FPA-derived Kd
In short: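 Competitive fluorescence polarization anisotropy. Buffer: 50 mM HEPES, 75 mM NaCl, 5 mM DTT, pH 7.5, 5% DMSO. Test compound run as 10-point 3-fold series, 500–0.025 µM final. 4-parameter logistic IC50 converted to Kd.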

| Structure (SMILES) | increase in affinity with respect to the starting fragments (RPA70N [1]) | ligand efficiency (LE) (RPA70N [2]) |
| --- | --- | --- |
| Cc1cccc(-n2nc(C(=O)O)cc2-c2ccc(OCc3ccc(-c4ccc(C(=O)O)o4)cc3)cc2)c1 [compound 7, 5-(4-((4-(5-Carboxyfuran-2-yl)benzyl)oxy)phenyl)-1-(m-tolyl)-1H-pyrazole-3-carboxylic acid] | > 20 fold | – |
| O=C(O)c1cc(-c2ccc(CNC(=S)c3ccc(-c4ccc(C(=O)O)o4)cc3Cl)cc2)n(-c2ccc(Cl)c(Cl)c2)n1 [compound 8, 5-(4-((4-(5-Carboxyfuran-2-yl)-2-chlorophenylthioamido)methyl)phenyl)-1-(3,4-dichlorophenyl)-1H-pyrazole-3-carboxylic acid] | – | 0.23 |
| O=C(O)c1cc(-c2ccc(CNC(=O)c3ccc(-c4ccc(C(=O)O)o4)cc3Cl)cc2)n(-c2ccc(Cl)c(Cl)c2)n1 [compound 22, 5-(4-((4-(5-Carboxyfuran-2-yl)-2-chlorobenzamido)methyl)phenyl)-1-(3,4-dichlorophenyl)-1H-pyrazole-3-carboxylic acid] | – | 0.18 |
